From ChEMBL document CHEMBL4699485, “Discovery and Development of SPR519 as a Potent, Selective, and Orally Bioavailable Inhibitor of PI3Kα and mTOR Kinases for the Treatment of Solid Tumors” (J Med Chem, 2020)

How the values were obtained:
A2780 = test: Antiproliferative activity against human A2780 cells after 48 hrs by MTT assay; assay type: functional, cell-based; conditions: A2780, 48 h
In short: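 A2780 cells grown in DMEM with 10% FBS, L-glutamine and antibiotics, seeded at 10000 cells/well and allowed to adhere overnight. Treated 48 h across 20 µM–0.001 µM. MTT (5 mg/mL in PBS) added for 4 h, formazan dissolved in DMSO, absorbance read at 550 nm. % inhibition fit to a four-parameter log inhibitor vs response curve.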

[1] = Metabolic stability in dog liver microsomes assessed as parent compound remaining at 10 uM remaining after 120 mins in presence of NADPH by HPLC analysis; assay type: ADME, Canis lupus familiaris, Microsome; conditions: read-out: Stabilty
In short: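 Compound at 10 µM was incubated with 0.5 mg/mL liver microsomes and 1 mM NADPH (final). Samples were taken at 0, 15, 30, 60 and 120 min and stopped with acetonitrile, then centrifuged and the supernatant analysed by HPLC. Percent parent remaining was set relative to the 0 min peak area (100%).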

[2] = Cmax in Swiss mouse at 3 mg/kg, po via gavage by LC-MS/MS analysis; assay type: ADME, organism-based; set-up: route oral, dose 3 mg/kg; conditions: in vivo
In short: (§1)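 Female Swiss mice (n=3/group), fasted overnight, given single oral gavage dose in 0.5% CMC/0.5% Tween 80 (10 mL/kg) at 1, 3 or 10 mg/kg. Serial blood sampling at 0.16–8 h into heparinized tubes. Plasma extracted with acetonitrile containing verapamil internal standard and quantified by LC-MS/MS. Cmax, Tmax, AUC and t1/2 derived from the concentration–time profile.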

[3] = Elimination half life in Swiss mouse at 3 mg/kg, po via gavage by LC-MS/MS analysis; assay type: ADME, organism-based; conditions: in vivo, read-out: beta t1/2 (converted); in short: as §1
[4] = target: Voltage-gated inwardly rectifying potassium channel KCNH2 (Homo sapiens, UniProt Q12809); test: Inhibition of human ERG channel trafficking expressed in mammalian expression system at 1 to 30 uM by HERG-Lite assay; conditions: dose 1-30 µM
Chain of Voltage-gated inwardly rectifying potassium channel KCNH2 (Q12809 whole entry): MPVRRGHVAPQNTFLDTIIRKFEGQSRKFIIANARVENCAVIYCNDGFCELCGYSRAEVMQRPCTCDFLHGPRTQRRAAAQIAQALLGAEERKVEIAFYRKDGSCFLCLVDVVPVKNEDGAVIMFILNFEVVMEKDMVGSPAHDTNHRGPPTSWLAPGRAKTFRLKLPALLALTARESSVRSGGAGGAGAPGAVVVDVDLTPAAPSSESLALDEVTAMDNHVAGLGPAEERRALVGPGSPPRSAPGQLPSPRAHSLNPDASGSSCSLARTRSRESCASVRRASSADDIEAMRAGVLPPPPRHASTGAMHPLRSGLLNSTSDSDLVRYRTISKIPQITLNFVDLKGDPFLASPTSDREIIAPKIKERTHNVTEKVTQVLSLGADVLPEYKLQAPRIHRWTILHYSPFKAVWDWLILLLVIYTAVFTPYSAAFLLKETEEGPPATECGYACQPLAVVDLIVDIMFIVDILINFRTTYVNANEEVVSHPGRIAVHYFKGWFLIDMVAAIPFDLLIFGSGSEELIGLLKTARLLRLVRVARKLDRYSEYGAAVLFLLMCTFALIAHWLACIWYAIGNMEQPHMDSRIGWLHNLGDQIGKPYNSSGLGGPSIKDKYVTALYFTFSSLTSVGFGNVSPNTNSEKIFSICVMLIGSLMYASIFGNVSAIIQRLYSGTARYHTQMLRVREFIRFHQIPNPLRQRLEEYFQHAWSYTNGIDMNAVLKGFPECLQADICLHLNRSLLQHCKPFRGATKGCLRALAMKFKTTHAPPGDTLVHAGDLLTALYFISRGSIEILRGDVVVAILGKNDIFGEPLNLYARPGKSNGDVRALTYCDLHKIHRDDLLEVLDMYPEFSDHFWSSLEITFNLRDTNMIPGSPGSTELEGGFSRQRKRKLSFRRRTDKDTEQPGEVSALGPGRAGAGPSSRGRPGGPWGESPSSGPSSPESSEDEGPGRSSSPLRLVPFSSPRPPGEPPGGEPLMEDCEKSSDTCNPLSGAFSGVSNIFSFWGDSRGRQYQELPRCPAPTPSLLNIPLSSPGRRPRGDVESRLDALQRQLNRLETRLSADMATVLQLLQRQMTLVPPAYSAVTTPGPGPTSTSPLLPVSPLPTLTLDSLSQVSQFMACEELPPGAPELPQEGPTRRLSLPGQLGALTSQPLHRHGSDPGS
In short: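 HERG-lite assay scoring both channel blocking and trafficking inhibition, with test compound at 1, 10 and 30 µM. Geldanamycin (1 µM) served as the trafficking-inhibition reference and astemizole as the standard hERG binder.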

[5] = target: RAC-beta serine/threonine-protein kinase (Homo sapiens) (UniProt P31751); test: Inhibition of human AKT2 at 1 uM using fluorescently labeled peptide substrate measured after 3 hrs by microfluidic mobility shift assay relative to control
Chain of RAC-beta serine/threonine-protein kinase (Homo sapiens) (P31751 whole entry): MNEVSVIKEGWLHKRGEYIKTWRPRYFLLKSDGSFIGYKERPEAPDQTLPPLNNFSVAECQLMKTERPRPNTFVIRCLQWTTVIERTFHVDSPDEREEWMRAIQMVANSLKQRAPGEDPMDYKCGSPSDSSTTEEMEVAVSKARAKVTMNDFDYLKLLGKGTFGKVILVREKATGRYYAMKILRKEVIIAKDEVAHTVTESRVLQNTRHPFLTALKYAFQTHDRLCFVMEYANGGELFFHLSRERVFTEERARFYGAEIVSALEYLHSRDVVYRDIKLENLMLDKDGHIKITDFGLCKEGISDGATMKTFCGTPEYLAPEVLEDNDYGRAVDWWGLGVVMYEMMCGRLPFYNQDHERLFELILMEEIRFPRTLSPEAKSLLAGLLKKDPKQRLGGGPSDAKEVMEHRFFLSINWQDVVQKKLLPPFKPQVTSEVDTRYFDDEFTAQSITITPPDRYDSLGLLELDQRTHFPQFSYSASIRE
In short: (§2)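 Single-concentration screen at 1 µM in duplicate, 1% final DMSO. Kinase (typically 1 nM), fluorescently labeled peptide substrate (typically 1 µM), ATP at Km and Mg²⁺ incubated about 3 h at 25 °C, then EDTA-quenched. Substrate and phosphorylated product separated by microfluidic electrophoresis and quantified by fluorescence.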

[6] = target: RAC-gamma serine/threonine-protein kinase (Homo sapiens) (UniProt Q9Y243); test: Inhibition of human AKT3 at 1 uM using fluorescently labeled peptide substrate measured after 3 hrs by microfluidic mobility shift assay relative to control; in short: as §2
Chain of RAC-gamma serine/threonine-protein kinase (Homo sapiens) (Q9Y243 whole entry): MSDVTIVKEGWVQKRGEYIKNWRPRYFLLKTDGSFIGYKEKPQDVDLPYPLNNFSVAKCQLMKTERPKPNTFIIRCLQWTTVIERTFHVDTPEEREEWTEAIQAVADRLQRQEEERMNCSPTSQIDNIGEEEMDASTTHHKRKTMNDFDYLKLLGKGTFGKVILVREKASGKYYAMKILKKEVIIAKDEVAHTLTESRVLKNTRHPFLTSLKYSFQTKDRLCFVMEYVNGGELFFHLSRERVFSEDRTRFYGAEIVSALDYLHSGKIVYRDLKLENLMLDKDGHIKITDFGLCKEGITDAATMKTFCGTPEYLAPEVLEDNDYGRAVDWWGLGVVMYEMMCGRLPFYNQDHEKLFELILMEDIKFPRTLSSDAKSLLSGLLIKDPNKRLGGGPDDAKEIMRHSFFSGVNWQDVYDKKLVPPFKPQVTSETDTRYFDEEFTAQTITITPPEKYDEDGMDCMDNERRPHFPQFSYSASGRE

[7] = target: Receptor tyrosine-protein kinase erbB-2 (Homo sapiens) (UniProt P04626); test: Inhibition of human ERBB2 at 1 uM using fluorescently labeled peptide substrate measured after 3 hrs by microfluidic mobility shift assay relative to control; in short: as §2
Chain of Receptor tyrosine-protein kinase erbB-2 (Homo sapiens) (P04626 whole entry): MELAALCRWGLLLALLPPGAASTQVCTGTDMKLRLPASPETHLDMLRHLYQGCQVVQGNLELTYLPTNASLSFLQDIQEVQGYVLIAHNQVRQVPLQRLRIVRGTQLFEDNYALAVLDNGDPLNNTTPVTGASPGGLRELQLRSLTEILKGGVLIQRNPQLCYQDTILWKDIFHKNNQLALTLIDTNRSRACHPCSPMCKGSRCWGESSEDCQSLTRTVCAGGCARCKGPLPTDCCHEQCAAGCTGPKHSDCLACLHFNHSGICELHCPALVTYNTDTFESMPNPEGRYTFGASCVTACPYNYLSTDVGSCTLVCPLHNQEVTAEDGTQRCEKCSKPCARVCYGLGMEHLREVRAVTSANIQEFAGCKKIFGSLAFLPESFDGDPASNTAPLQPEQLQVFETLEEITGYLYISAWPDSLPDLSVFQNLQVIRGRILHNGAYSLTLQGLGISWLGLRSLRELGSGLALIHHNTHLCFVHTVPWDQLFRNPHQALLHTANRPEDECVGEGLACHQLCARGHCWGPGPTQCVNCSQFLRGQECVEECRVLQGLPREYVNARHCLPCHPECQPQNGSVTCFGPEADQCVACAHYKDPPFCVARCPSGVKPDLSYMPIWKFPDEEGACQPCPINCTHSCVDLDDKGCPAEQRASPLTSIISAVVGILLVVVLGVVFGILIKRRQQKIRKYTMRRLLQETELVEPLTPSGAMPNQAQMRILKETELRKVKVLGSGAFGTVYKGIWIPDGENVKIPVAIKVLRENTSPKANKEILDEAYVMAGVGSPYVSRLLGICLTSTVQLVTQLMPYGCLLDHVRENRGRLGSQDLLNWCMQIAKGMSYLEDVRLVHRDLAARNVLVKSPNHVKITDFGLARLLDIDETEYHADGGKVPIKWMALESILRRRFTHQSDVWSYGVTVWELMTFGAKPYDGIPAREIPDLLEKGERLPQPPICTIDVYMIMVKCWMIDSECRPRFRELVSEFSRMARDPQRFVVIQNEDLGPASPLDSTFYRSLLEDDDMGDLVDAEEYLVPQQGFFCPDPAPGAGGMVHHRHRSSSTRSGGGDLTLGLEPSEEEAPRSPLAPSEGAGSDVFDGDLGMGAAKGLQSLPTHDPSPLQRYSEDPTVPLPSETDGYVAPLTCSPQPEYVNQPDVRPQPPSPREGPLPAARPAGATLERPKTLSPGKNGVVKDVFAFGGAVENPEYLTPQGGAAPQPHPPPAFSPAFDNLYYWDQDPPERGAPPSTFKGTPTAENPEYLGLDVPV

[8] = target: Ribosomal protein S6 kinase beta-1 (Homo sapiens) (UniProt P23443); test: Inhibition of human P70S6K1 at 1 uM using fluorescently labeled peptide substrate measured after 3 hrs by microfluidic mobility shift assay relative to control; in short: as §2
[9] = target: Phosphatidylinositol 4,5-bisphosphate 3-kinase catalytic subunit alpha isoform (Homo sapiens) (UniProt P42336); test: Inhibition of human PI3kalpha at 1 uM using fluorescently labeled peptide substrate measured after 3 hrs by microfluidic mobility shift assay relative to control; in short: as §2
[10] = target: Sphingosine kinase 1 (Homo sapiens) (UniProt Q9NYA1); test: Inhibition of human SPHK1 at 1 uM using fluorescently labeled peptide substrate measured after 3 hrs by microfluidic mobility shift assay relative to control; in short: as §2
Chain of Sphingosine kinase 1 (Homo sapiens) (Q9NYA1 whole entry): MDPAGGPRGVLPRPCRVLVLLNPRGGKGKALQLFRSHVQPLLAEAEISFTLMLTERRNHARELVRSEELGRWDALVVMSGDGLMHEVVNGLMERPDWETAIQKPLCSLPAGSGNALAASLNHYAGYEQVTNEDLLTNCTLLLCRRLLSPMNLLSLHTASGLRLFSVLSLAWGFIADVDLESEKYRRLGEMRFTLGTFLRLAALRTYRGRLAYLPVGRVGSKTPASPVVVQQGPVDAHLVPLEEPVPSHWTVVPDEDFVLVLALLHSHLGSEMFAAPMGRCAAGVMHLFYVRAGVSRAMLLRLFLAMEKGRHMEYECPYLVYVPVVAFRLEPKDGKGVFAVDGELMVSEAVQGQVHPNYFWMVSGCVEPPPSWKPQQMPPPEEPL

[11] = target: Angiopoietin-1 receptor (Homo sapiens) (UniProt Q02763); test: Inhibition of human TIE2 at 1 uM using fluorescently labeled peptide substrate measured after 3 hrs by microfluidic mobility shift assay relative to control; in short: as §2
Chain of Angiopoietin-1 receptor (Homo sapiens) (Q02763 whole entry): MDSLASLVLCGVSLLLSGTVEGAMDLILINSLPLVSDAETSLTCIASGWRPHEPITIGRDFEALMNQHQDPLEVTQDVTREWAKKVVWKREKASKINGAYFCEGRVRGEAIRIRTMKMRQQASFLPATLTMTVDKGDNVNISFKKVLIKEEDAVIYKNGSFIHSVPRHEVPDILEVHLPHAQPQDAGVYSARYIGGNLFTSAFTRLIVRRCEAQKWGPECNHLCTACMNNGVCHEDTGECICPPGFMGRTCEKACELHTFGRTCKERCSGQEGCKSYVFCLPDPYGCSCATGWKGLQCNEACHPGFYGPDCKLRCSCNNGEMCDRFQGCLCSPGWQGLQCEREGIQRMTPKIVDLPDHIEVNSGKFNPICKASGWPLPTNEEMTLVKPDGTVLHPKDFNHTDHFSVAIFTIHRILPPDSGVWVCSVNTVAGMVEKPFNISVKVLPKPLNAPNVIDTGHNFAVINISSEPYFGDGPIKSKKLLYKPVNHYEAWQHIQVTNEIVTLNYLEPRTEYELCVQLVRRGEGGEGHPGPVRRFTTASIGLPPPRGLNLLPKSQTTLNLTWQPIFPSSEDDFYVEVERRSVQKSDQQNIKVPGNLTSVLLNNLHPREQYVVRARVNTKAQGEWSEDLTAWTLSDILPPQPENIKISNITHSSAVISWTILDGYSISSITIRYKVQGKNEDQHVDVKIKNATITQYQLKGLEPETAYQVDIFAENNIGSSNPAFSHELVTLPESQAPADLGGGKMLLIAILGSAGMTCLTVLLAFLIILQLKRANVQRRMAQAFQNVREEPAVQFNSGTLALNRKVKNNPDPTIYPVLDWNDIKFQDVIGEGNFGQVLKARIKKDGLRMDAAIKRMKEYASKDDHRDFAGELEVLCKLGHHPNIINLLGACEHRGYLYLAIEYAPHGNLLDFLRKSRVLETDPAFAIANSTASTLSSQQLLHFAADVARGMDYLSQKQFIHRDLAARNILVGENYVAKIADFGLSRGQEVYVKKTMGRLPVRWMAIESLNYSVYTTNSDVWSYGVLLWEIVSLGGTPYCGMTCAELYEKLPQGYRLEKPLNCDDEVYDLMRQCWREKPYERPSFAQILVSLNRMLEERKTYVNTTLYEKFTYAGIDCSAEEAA

[12] = AUC in Swiss mouse at 1 mg/kg, po via gavage by LC-MS/MS analysis; assay type: ADME, organism-based; set-up: dose 1 mg/kg; conditions: in vivo; in short: as §1
[13] = Cmax in Swiss mouse at 1 mg/kg, po via gavage by LC-MS/MS analysis; assay type: ADME, organism-based; set-up: route oral, dose 1 mg/kg; conditions: in vivo; in short: as §1
[14] = Elimination half life in Swiss mouse at 1 mg/kg, po via gavage by LC-MS/MS analysis; assay type: ADME, organism-based; conditions: in vivo, read-out: beta t1/2 (converted); in short: as §1
[15] = AUC in Swiss mouse at 10 mg/kg, po via gavage by LC-MS/MS analysis; assay type: ADME, organism-based; set-up: dose 10 mg/kg; conditions: in vivo; in short: as §1
[16] = Toxicity in Swiss mouse assessed as body weight loss at 10 mg/kg, po administered twice daily via gavage for 5 days and measuring daily during compound dosing; assay type: organism-based; conditions: in vivo, 120 h, time 5 day
In short: (§3)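 Female Swiss mice (3 treated, 2 vehicle controls) received oral gavage twice daily for 5 days, with compound formulated in 0.5% CMC and Tween 80. Body weight, body temperature, body coat, feed intake, eyes, feces and general activity were observed daily.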

[17] = Toxicity in Swiss mouse assessed as effect on eyes at 10 mg/kg, po administered twice daily via gavage for 5 days and measuring daily during compound dosing; assay type: organism-based; conditions: in vivo, 120 h, time 5 day; in short: as §3
[18] = Toxicity in Swiss mouse assessed as morphological changes in kidney at 30 mg/kg, po administered twice daily via gavage for 5 days and measured post last dose; assay type: organism-based; conditions: in vivo, 120 h, time 5 day
In short: (§4)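 Female Swiss mice (3 treated, 2 controls) were gavaged twice daily for 5 days, with compound in 0.5% CMC and Tween 80. After the last dosing the animals were sacrificed. Liver, kidney, lung, uterus and brain were excised and inspected visually for morphology and color change.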

[19] = Toxicity in Swiss mouse assessed as discoloration of kidney at 30 mg/kg, po administered twice daily via gavage for 5 days and measured post last dose; assay type: organism-based; conditions: in vivo, 120 h, time 5 day; in short: as §4
[20] = Toxicity in Swiss mouse assessed as discoloration of lung at 30 mg/kg, po administered twice daily via gavage for 5 days and measured post last dose; assay type: organism-based; conditions: in vivo, 120 h, time 5 day; in short: as §4
[21] = Toxicity in Swiss mouse assessed as discoloration of brain at 30 mg/kg, po administered twice daily via gavage for 5 days and measured post last dose; assay type: organism-based; conditions: in vivo, 120 h, time 5 day; in short: as §4
[22] = Toxicity in Swiss mouse assessed as discoloration of liver at 30 mg/kg, po administered twice daily via gavage for 5 days and measured post last dose; assay type: organism-based; conditions: in vivo, 120 h, time 5 day; in short: as §4
[23] = Drug level in Swiss mouse lung at 30 mg/kg, po administered twice daily via gavage for 5 days and measured post last dose by LC-MS/MS analysis; assay type: ADME, organism-based; conditions: time 5 day, read-out: Drug uptake
In short: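 Female Swiss mice (n=3) given 30 mg/kg in 0.5% CMC/Tween 80 by oral gavage twice daily for 5 days, with two vehicle controls. After sacrifice, liver, kidney, lung, uterus and brain were collected, homogenized in water and solvent-extracted. Drug concentration (ng/g) measured by LC-MS/MS.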

HCT-116 = test: Antitumor activity against human HCT-116 cells xenografted in po dosed CD1 nude mouse assessed as reduction in tumor volume administered once daily for 21 days and measured at 3 days interval during compound dosing; assay type: functional, organism-based; conditions: dose mg/kg 2.5-20, time 21.0 day
In short: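 Female CD1 nude mice bearing subcutaneous HCT116 xenografts, randomized at average tumor size 120–130 mm³, five per group. Dosed orally once daily at 2.5, 5, 10 or 20 mg/kg for 21 days alongside a vehicle control. Caliper measurement of tumor volume as (width² × length)/2, monitored every third day.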

CN(C)C(=O)c1ccc(Oc2nc(-c3cnc(N)s3)nc(N3CCOCC3)n2)cc1
IC50 (A2780): 230 nM | remaining at 2 h, 10 µM [1]: 105% | Cmax [2]: 6.9 µM | half-life [3]: 2.7 h | inhibition (INH) [4]: Not Active | inhibition [5]: 0% | inhibition [6]: -1% | inhibition [7]: -1% | inhibition [8]: -1% | inhibition [9]: 86% | inhibition [10]: -1% | inhibition [11]: 1% | AUC [12]: 26.9 µM·h | Cmax [13]: 5.01 µM | half-life [14]: 2.66 h | AUC [15]: 76.4 µM·h | Activity [16]: Non-Toxic | Activity [17]: Non-Toxic | Activity [18]: Non-Toxic | Activity [19]: Non-Toxic | Activity [20]: Non-Toxic | Activity [21]: Non-Toxic | Activity [22]: Toxic | concentration at 120 h [23]: 50 ng/g | Activity (HCT-116): Dose-dependent effect
